Measured values taken from ChEMBL document CHEMBL5674883, “The Heterochromatin Landscape in Migrating Cells and the Importance of H3K27me3 for Associated Transcriptome Alterations” (Cells, 2018).

How the values were obtained:
Assay type in all cases: cell-based
[1] = target: T1, RNA polymerase II (Mus musculus) (UniProt P08775+Q8CFI7+P97760+A0A3Q4L2S8+Q80UW8+P61219+P62488+Q923G2+P60898+O08740+Q63871+P62876); assay: Inhibition of RNA polymerase II in mouse B16-F1 migrating cells assessed as fold change in Ptbp2-RNA stability at 0.1 mM measured by […] analysis relative to control cells
[2] = target: T1, RNA polymerase II (Mus musculus); assay: Inhibition of RNA polymerase II in mouse B16-F1 migrating cells assessed as fold change in Efcab7-RNA stability at 0.1 mM measured by ChIP-seq analysis relative to control cells
[3] = target: T1, RNA polymerase II (Mus musculus); assay: Inhibition of RNA polymerase II in mouse B16-F1 migrating cells assessed as fold change in Dnttip2-RNA stability at 0.1 mM measured by ChIP-seq analysis relative to control cells
Outline: (§1)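 Mouse B16-F1 melanoma cells grown to confluence on fibronectin in DMEM/10% FCS at 37 °C, 7% CO2. Migration induced by multiple scratches and 3 h incubation; unscratched controls. DRB 0.1 mM added 3 h before lysis. RNA from poly A-selected mRNA was sequenced (RNA-seq, three replicates per DRB group). Fold change computed for DRB-treated migrating vs DRB-treated control cells; cutoffs fold change >1.3, FDR <0.05.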

[4] = target: T1, RNA polymerase II (Mus musculus); assay: Inhibition of RNA polymerase II in mouse B16-F1 migrating cells assessed as fold change in Cd2ap-RNA stability at 0.1 mM measured by […] analysis relative to control cells; outline: as §1
[5] = target: T1, RNA polymerase II (Mus musculus); assay: Inhibition of RNA polymerase II in mouse B16-F1 migrating cells assessed as fold change in Fth1-RNA stability at 0.1 mM measured by ChIP-seq analysis relative to control cells
[6] = target: T1, RNA polymerase II (Mus musculus); assay: Inhibition of RNA polymerase II in mouse B16-F1 migrating cells assessed as fold change in Zfp280c-RNA stability at 0.1 mM measured by […] analysis relative to control cells
[7] = target: T1, RNA polymerase II (Mus musculus); assay: Inhibition of RNA polymerase II in mouse B16-F1 migrating cells assessed as fold change in Gtf3c4-RNA stability at 0.1 mM measured by ChIP-seq analysis relative to control cells
[8] = target: T1, RNA polymerase II (Mus musculus); assay: Inhibition of RNA polymerase II in mouse B16-F1 migrating cells assessed as fold change in Cul4b-RNA stability at 0.1 mM measured by […] analysis relative to control cells; outline: as §1
[9] = target: T1, RNA polymerase II (Mus musculus); assay: Inhibition of RNA polymerase II in mouse B16-F1 migrating cells assessed as fold change in Uba52-RNA stability at 0.1 mM measured by […] analysis relative to control cells
[10] = target: T1, RNA polymerase II (Mus musculus); assay: Inhibition of RNA polymerase II in mouse B16-F1 migrating cells assessed as fold change in Eif2s3x-RNA stability at 0.1 mM measured by […] analysis relative to control cells; outline: as §1
[11] = target: T1, RNA polymerase II (Mus musculus); assay: Inhibition of RNA polymerase II in mouse B16-F1 migrating cells assessed as fold change in Alkbh8-RNA stability at 0.1 mM measured by […] analysis relative to control cells
[12] = target: T1, RNA polymerase II (Mus musculus); assay: Inhibition of RNA polymerase II in mouse B16-F1 migrating cells assessed as fold change in Zfp966-RNA stability at 0.1 mM measured by […] analysis relative to control cells
[13] = target: T1, RNA polymerase II (Mus musculus); assay: Inhibition of RNA polymerase II in mouse B16-F1 migrating cells assessed as fold change in Pgp-RNA stability at 0.1 mM measured by […] analysis relative to control cells
[14] = target: T1, RNA polymerase II (Mus musculus); assay: Inhibition of RNA polymerase II in mouse B16-F1 migrating cells assessed as fold change in Ikzf4-RNA stability at 0.1 mM measured by ChIP-seq analysis relative to control cells
[15] = target: T1, RNA polymerase II (Mus musculus); assay: Inhibition of RNA polymerase II in mouse B16-F1 migrating cells assessed as fold change in Kcnab2-RNA stability at 0.1 mM measured by ChIP-seq analysis relative to control cells; outline: as §1
[16] = target: Histone-lysine N-methyltransferase EZH2 (Mus musculus) (UniProt Q61188); assay: Inhibition of EZH2 in mouse B16-F1 migrating cells assessed as fold change in H3K27me3-independent regulated Adgrg1-mRNA expression at 3 uM measured by […] analysis relative to control cells
Outline: (§2)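 Confluent B16-F1 cells on fibronectin-coated plates were scratched at multiple sites, washed once with DMEM and left to migrate 3 h in growth medium (37 °C, 7% CO2); unscratched cells served as control. GSK343 (3 µM) was added 3 h before lysis. Poly A mRNA was sequenced (RNA-seq), with 5 replicates for untreated and 3 for treated cells. Differential expression was called by linear model with batch correction, at FDR <0.05 and fold change ≥1.3.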

[17] = target: Histone-lysine N-methyltransferase EZH2 (Mus musculus) (UniProt Q61188); assay: Inhibition of EZH2 in mouse B16-F1 migrating cells assessed as fold change in H3K27me3-buffered regulated 1810032O08Rik-mRNA expression at 3 uM measured by […] analysis relative to control cells
Outline: (§3)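 Confluent B16-F1 cells on fibronectin-coated plates, cultured at 37 °C and 7% CO2, were scratched at multiple sites to induce migration. They were then held 3 h in growth medium containing 3 µM GSK343, with the inhibitor added 3 h before lysis. Unscratched cells served as controls. Poly A mRNA was analysed by RNA-seq (n=3 GSK343, n=5 controls). Linear models removed batch effects, and buffered genes were those altered only under GSK343 (FDR <0.05, fold change >1.3).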

[18] = target: Histone-lysine N-methyltransferase EZH2 (Mus musculus) (UniProt Q61188); assay: Inhibition of EZH2 in mouse B16-F1 migrating cells assessed as fold change in H3K27me3-buffered regulated 1700027J19Rik-mRNA expression at 3 uM measured by […] analysis relative to control cells; outline: as §3
[19] = target: Histone-lysine N-methyltransferase EZH2 (Mus musculus) (UniProt Q61188); assay: Inhibition of EZH2 in mouse B16-F1 migrating cells assessed as fold change in H3K27me3-buffered regulated Tet2-mRNA expression at 3 uM measured by ChIP-seq analysis relative to control cells; outline: as §2
[20] = target: Histone-lysine N-methyltransferase EZH2 (Mus musculus) (UniProt Q61188); assay: Inhibition of EZH2 in mouse B16-F1 migrating cells assessed as fold change in H3K27me3-independent regulated Dlx6-mRNA expression at 3 uM measured by […] analysis relative to control cells; outline: as §2
[21] = target: Histone-lysine N-methyltransferase EZH2 (Mus musculus) (UniProt Q61188); assay: Inhibition of EZH2 in mouse B16-F1 migrating cells assessed as fold change in H3K27me3-buffered regulated Ctxn1-mRNA expression at 3 uM measured by ChIP-seq analysis relative to control cells; outline: as §3
[22] = target: Histone-lysine N-methyltransferase EZH2 (Mus musculus) (UniProt Q61188); assay: Inhibition of EZH2 in mouse B16-F1 migrating cells assessed as fold change in H3K27me3-independent regulated Dusp10-mRNA expression at 3 uM measured by […] analysis relative to control cells; outline: as §2
[23] = target: Histone-lysine N-methyltransferase EZH2 (Mus musculus) (UniProt Q61188); assay: Inhibition of EZH2 in mouse B16-F1 migrating cells assessed as fold change in H3K27me3-buffered regulated Ccdc18-mRNA expression at 3 uM measured by […] analysis relative to control cells; outline: as §3
[24] = target: Histone-lysine N-methyltransferase EZH2 (Mus musculus) (UniProt Q61188); assay: Inhibition of EZH2 in mouse B16-F1 migrating cells assessed as fold change in H3K27me3-buffered regulated Mef2d-mRNA expression at 3 uM measured by […] analysis relative to control cells; outline: as §3

Histone-lysine N-methyltransferase EZH2 (Mus musculus), sequence (Q61188 whole entry): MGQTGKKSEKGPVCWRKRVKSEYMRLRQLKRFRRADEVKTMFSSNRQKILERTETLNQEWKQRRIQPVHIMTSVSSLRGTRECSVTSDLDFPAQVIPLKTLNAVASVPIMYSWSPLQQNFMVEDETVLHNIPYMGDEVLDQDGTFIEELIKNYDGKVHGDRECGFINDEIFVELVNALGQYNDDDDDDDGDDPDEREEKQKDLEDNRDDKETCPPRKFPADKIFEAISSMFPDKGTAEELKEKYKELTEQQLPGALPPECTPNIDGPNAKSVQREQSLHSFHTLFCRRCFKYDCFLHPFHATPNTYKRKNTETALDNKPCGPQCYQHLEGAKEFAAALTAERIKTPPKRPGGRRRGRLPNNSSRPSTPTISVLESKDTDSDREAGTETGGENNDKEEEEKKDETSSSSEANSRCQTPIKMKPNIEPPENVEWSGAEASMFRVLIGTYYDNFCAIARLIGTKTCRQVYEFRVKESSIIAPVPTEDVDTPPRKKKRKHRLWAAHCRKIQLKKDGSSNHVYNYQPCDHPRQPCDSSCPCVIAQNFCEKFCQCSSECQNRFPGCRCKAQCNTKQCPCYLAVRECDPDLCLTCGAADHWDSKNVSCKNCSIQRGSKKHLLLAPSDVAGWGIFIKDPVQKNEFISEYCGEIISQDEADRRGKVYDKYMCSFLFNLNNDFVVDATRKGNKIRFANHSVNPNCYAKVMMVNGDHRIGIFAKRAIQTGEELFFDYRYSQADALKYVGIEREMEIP

Q: Which log2FC [1] does the source give for `OC[C@H]1O[C@@H](n2cnc3cc(Cl)c(Cl)cc32)[C@H](O)[C@@H]1O` here?
A: Its log2FC is -0.56.

Q: What about the log2FC [2] of the same compound?
A: Its log2FC is -0.79.

Q: And the log2FC [3]?
A: The log2FC was -0.87.

Q: What about the log2FC [4] of the same compound?
A: Its log2FC is -0.57.

Q: What about the log2FC [5] of the same compound?
A: The log2FC was 0.6.

Q: What about the log2FC [6] of the same compound?
A: The log2FC was -0.98.

Q: What about the log2FC [7] of the same compound?
A: Its log2FC is -0.54.

Q: And the log2FC [8]?
A: The log2FC was -0.49.

Q: And the log2FC [9]?
A: The log2FC was 0.49.

Q: What about the log2FC [10] of the same compound?
A: Its log2FC is -0.51.

Q: And the log2FC [11]?
A: The log2FC was -0.55.

Q: And the log2FC [12]?
A: The log2FC was -0.82.

Q: What about the log2FC [13] of the same compound?
A: The log2FC was 0.82.

Q: And the log2FC [14]?
A: Its log2FC is 0.93.

Q: And the log2FC [15]?
A: The log2FC was 0.49.

Q: Which results are given for `CCCc1cc(C)[nH]c(=O)c1CNC(=O)c1cc(-c2ccnc(N3CCN(C)CC3)c2)cc2c1cnn2C(C)C`?
A: log2FC [16]: 0.48; log2FC [17]: -1.08; log2FC [18]: 0.73; log2FC [19]: -0.48; log2FC [20]: -0.86; log2FC [21]: 0.43; log2FC [22]: 0.57; log2FC [23]: -0.87; log2FC [24]: 0.41
